Reference: ChEMBL document CHEMBL1153859, “Analogs of JHU75528, a PET ligand for imaging of cerebral cannabinoid receptors (CB1): development of ligands with optimized lipophilicity and binding affinity” (Eur J Med Chem, 2009)
Activity calls are given as the source filed them. The calls are words filed in the database; no cut-off is given here.

Columns and labels:
Cannabinoid receptor 1 [1] = target: T1, Cannabinoid receptor 1 (Homo sapiens, UniProt P21554); experiment: biochemical; format: cell-based, HEK293
[2] = Octanol-phosphate buffer partition coefficient, log D at pH 7.4 by shake-flask method; format: physicochemical
How it was run: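 Octanol/phosphate buffer (pH 7.4) partition by conventional shake-flask; logD7.4 reported as mean ± S.D. of independent assays.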

Mus musculus [3] = experiment: Binding affinity to CB1 receptor in CD1 mouse brainstem at 200 uCi, iv after 60 mins in presence of rimonabant; format: functional, organism-based; settings: tested as the 11C-labelled form
How it was run: (§1)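 Controls got vehicle. 15 min later [11C] tracer (~7.4 MBq, ~200 μCi; ~300 GBq/μmol) was given i.v.; n=3 per group. Brains were harvested at 60 min and regions dissected on ice, then γ-counted against injectate standards as %ID/g tissue. Single-factor ANOVA, p ≤ 0.05.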

Mus musculus [4] = experiment: Binding affinity to CB1 receptor in CD1 mouse hippocampus at 200 uCi, iv after 60 mins in presence of rimonabant; format: functional, organism-based; settings: tested as the 11C-labelled form
How it was run: as §1

Cannabinoid receptor 1 [5] = target: T1, Cannabinoid receptor 1; experiment: Binding affinity to human CB1 receptor assessed as binding potential
[6] = target: Cannabinoid receptor 1 (Mus musculus) (UniProt P47746); experiment: Antagonist activity at CB1 receptor in C57/BL6 mouse striatum assessed as blockade of WIN-55212-2 induced inhibition of glutamate release at 3 uM by electrophysiology; format: functional, tissue-based
[7] = test system: Cannabinoid receptor 1 (Macaca mulatta); experiment: Binding affinity to Rhesus monkey CB1 receptor assessed as binding potential; settings: tested as the 11C-labelled form

T1 sequence (P21554 whole entry): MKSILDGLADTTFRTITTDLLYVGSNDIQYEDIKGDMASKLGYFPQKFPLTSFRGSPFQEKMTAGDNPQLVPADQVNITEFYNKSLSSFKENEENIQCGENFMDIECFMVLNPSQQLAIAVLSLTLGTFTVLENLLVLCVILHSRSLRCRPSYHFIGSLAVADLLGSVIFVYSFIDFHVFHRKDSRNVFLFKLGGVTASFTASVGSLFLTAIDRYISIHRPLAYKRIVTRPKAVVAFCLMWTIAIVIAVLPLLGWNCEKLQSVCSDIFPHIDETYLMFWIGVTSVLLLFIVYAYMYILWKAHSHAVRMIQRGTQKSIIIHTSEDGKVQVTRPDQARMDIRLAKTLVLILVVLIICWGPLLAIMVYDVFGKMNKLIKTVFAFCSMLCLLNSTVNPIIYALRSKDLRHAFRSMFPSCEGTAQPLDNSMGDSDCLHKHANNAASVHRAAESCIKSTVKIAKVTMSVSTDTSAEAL
Chain of Cannabinoid receptor 1 (Mus musculus) (P47746 whole entry): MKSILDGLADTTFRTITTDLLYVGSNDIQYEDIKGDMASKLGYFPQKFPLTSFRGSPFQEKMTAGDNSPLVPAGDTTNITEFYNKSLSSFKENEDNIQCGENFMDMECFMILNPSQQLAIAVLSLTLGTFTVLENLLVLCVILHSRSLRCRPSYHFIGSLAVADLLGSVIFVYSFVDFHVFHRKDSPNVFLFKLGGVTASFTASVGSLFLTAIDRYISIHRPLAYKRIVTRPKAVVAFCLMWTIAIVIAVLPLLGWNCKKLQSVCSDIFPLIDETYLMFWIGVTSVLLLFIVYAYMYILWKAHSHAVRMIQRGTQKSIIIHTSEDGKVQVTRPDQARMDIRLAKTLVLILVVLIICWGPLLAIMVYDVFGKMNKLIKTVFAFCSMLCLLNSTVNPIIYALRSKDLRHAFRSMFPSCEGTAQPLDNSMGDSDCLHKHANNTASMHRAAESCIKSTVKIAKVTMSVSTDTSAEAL

SMILES | Ki (Cannabinoid receptor 1 [1]) [nM] | logD [2] | other results
COc1ccc(-c2c(C#N)c(C(=O)NN3CCCCC3)nn2-c2ccc(F)cc2Br)cc1 | 32 | 2.9 | 
COc1ccc(-c2c(C(N)=O)c(C(=O)NN3CCCCC3)nn2-c2ccccc2Br)cc1 | > 10000 | 2.5 | 
N#Cc1c(C(=O)NN2CCCCC2)nn(-c2ccc(Cl)cc2Cl)c1-c1ccc(I)cc1 | 33 | 3.9 | 
N#Cc1c(C(=O)NN2CCOCC2)nn(-c2ccc(Cl)cc2Cl)c1-c1ccc(I)cc1 | 131 | 3.2 | 
COc1ccc(-c2c(C#N)c(C(=O)NN3CCCC3)nn2-c2ccc(Cl)cc2Cl)cc1 | 2 |  | Activity (Mus musculus [3]): Active; Activity (Mus musculus [4]): inactive
COc1ccc(-c2c(C#N)c(C(=O)NN3CCCCC3)nn2-c2ccccc2Br)cc1 | 4.7 | 3.4 | 
Cc1c(C(=O)NN2CCOCC2)nn(-c2ccc(Cl)cc2Cl)c1-c1ccc(I)cc1 |  |  | Activity (Cannabinoid receptor 1 [5]; tested as the 123I-labelled form): 0.21; Activity (Cannabinoid receptor 1 [5]; tested as the 124I-labelled form): 0.37
COc1ccc(-c2c(C#N)c(C(=O)NN3CCCCC3)nn2-c2ccc(F)cc2Cl)cc1 | 13 | 2.8 | 
N#Cc1c(C(=O)NN2CCCCC2)nn(-c2ccc(Cl)cc2Cl)c1-c1ccc(OCF)cc1 | 10.3 | 2.9 | 
CCCCCCC(C)(C)c1cc(O)c2c(c1)OC(C)(C)[C@@H]1CC=C(CO)C[C@@H]21 | 1.5 |  | 
N#Cc1c(C(=O)NN2CCOCC2)nn(-c2ccc(Cl)cc2Cl)c1-c1ccc(Br)cc1 | > 1000 | 3.1 | 
N#Cc1c(C(=O)NN2CCCCC2)nn(-c2ccc(Cl)cc2Cl)c1-c1ccc(Cl)cc1 | 24 | 3.5 | 
COc1ccc(-c2c(C#N)c(C(=O)NN3CCCCC3)nn2-c2ccc(Cl)cc2Cl)cc1 [JHU-75528] | 11 |  | Activity [6]: Active; Activity [7]: 0.6
N#Cc1c(C(=O)NN2CCCCC2)nn(-c2ccc(Cl)cc2Cl)c1-c1ccc(Br)cc1 | 14 | 3.7 | 
